Laboratory results from ChEMBL document CHEMBL4270658, “Synthesis, in vitro and in vivo biological evaluation, COX-1/2 inhibition and molecular docking study of indole-N-acylhydrazone derivatives” (Bioorg Med Chem, 2018).
Active and inactive are the calls of the source. The rule behind the calls is not given here.

Key:
[1] = test system: Splenocyte; test: Immunomodulatory activity in BALB/c mouse splenocytes assessed as inhibition of concanavalin A-induced lymphocyte proliferation by measuring [methyl-3H]-thymidine uptake at 50 uM after 48 hrs; assay type: functional
Procedure, shortened: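 BALB/c splenocytes (5×10⁶ cells/well) in DMEM, triplicate, with concanavalin A (2 μg mL⁻¹) ± compound 48 h at 37 °C, 5% CO₂, then 1 μCi [methyl-³H]thymidine for 12 h; inhibition from thymidine uptake relative to control; dexamethasone positive control.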

[2] = Cytotoxicity against mouse J774 macrophages after 72 hrs by Alamar Blue assay; assay type: cell-based
[3] = test system: Mus musculus; test: Acute toxicity in Swiss mouse assessed as occurence of irritability at 2000 mg/kg, po after 1 hr; assay type: organism-based; details: in vivo
Procedure, shortened: (§1)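 Fixed-dose stepwise procedure following OECD acute oral toxicity guidelines; groups of 3 Swiss Mus musculus mice (20–35 g) dosed orally at 2000 mg kg⁻¹ and observed for clinical signs of pain, suffering and impending death. Test run in duplicate. Animals kept at 22 ± 3 °C, 12 h light/dark, free food and water.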

[4] = test system: Mus musculus; test: Acute toxicity in Swiss mouse assessed as occurence of ptosis at 2000 mg/kg, po after 1 hr; assay type: organism-based; details: in vivo; procedure, shortened: as §1
[5] = test system: Mus musculus; test: Acute toxicity in Swiss mouse assessed as effect on blood cell levels at 2000 mg/kg, po (reference value: 13.0 +/- 0.9 10^6/mm3); assay type: organism-based; details: in vivo
[6] = test system: Mus musculus; test: Acute toxicity in Swiss mouse assessed as effect on hemoglobin levels at 2000 mg/kg, po (reference value: 14.5 +/- 0.6 g/dl); assay type: organism-based; details: in vivo
[7] = test system: Mus musculus; test: Acute toxicity in Swiss mouse assessed as effect on hematocrit levels at 2000 mg/kg, po (reference value: 74.7 +/- 6.05%); assay type: organism-based; details: in vivo
[8] = test system: Mus musculus; test: Acute toxicity in Swiss mouse assessed as effect on mean corpuscular volume at 2000 mg/kg, po (reference value: 57.3 +/- 3.01 […]); assay type: organism-based; details: in vivo
[9] = test system: Mus musculus; test: Acute toxicity in Swiss mouse assessed as effect on mean corpuscular hemoglobin level at 2000 mg/kg, po (reference value: 11.16 +/- 0.53 pg); assay type: organism-based; details: in vivo
[10] = test system: Mus musculus; test: Acute toxicity in Swiss mouse assessed as effect on mean corpuscular hemoglobin concentration level at 2000 mg/kg, po (reference value: 19.5 +/- 0.94%); assay type: organism-based; details: in vivo
[11] = test system: Mus musculus; test: Acute toxicity in Swiss mouse assessed as effect on leukocyte level at 2000 mg/kg, po (reference value: 10.8 +/- 6.25 10^3/mm3); assay type: organism-based; details: in vivo
[12] = test system: Mus musculus; test: Acute toxicity in Swiss mouse assessed as mortality at 2000 mg/kg, po; assay type: organism-based; details: in vivo; procedure, shortened: as §1
[13] = test system: Mus musculus; test: Antiinflammatory activity in carrageenan-induced Swiss mouse assessed as inhibition of paw edema at 30 mg/kg, po pretreated for 1 hr followed by carrageenan challenge measured after 6 hrs by plethysmometric method; assay type: functional
[14] = test system: Mus musculus; test: Antiinflammatory activity in carrageenan-induced Swiss mouse assessed as inhibition of paw edema at 60 mg/kg, po pretreated for 1 hr followed by carrageenan challenge measured after 6 hrs by plethysmometric method; assay type: functional
[15] = test system: Mus musculus; test: Antiinflammatory activity in carrageenan-induced Swiss mouse assessed as paw volume at 60 mg/kg, po pretreated for 1 hr followed by carrageenan challenge measured after 1 hr by plethysmometric method (reference value: 59.39 +/- 10.59 […]); assay type: functional
[16] = target: T1, Prostaglandin G/H synthase 1 (Ovis aries, UniProt P05979); test: Inhibition of ovine COX-1 using arachidonic acid as substrate preincubated for 5 mins followed by substrate addition measured after 1 hr
T1 sequence (P05979 whole entry): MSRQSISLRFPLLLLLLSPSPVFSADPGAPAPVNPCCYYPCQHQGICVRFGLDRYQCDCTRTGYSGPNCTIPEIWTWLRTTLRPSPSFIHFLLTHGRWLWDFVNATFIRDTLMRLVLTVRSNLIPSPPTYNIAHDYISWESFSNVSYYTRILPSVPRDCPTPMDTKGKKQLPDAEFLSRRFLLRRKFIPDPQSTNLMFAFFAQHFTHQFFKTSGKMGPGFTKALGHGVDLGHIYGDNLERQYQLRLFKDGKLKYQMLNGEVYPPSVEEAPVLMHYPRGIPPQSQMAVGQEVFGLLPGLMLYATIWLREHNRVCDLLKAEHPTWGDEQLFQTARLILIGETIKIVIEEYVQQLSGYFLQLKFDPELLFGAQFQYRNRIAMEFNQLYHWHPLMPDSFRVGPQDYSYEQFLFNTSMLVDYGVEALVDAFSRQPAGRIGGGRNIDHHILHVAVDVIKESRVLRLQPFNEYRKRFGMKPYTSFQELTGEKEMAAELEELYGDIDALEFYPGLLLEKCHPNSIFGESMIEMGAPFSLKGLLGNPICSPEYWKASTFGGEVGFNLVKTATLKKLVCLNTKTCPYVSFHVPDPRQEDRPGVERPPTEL

[17] = target: T2, Prostaglandin G/H synthase 2 (Homo sapiens, UniProt P35354); test: Inhibition of recombinant N-terminal His6-tagged human COX-2 expressed in Baculovirus infected Sf21 cells using arachidonic acid as substrate preincubated for 5 mins followed by substrate addition measured after 1 hr; assay type: cell-based
T2 sequence (P35354 whole entry): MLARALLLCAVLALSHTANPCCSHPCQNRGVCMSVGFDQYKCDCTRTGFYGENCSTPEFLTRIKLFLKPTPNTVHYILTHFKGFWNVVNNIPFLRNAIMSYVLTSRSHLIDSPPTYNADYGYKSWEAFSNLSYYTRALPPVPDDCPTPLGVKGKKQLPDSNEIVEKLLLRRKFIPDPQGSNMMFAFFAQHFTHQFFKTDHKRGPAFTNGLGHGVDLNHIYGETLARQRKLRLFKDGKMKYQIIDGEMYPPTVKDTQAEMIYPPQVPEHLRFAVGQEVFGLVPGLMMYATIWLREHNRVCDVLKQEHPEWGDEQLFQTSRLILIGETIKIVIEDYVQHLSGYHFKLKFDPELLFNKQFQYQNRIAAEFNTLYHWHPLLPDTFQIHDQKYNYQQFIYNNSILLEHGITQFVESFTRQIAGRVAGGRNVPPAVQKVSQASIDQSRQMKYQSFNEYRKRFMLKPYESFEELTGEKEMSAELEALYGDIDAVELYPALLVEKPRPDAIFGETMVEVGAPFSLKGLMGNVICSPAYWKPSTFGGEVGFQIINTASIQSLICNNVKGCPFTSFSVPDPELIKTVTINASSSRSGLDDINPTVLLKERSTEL

[18] = Selectivity index, ratio of IC50 for ovine COX-1 to IC50 for recombinant N-terminal His6-tagged human COX-2
Procedure, shortened: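 COX-1 or COX-2 in 100 mM Tris-HCl pH 8.0 with hematin, compound (in DMSO, 1.5–100 μM) preincubated 5 min at room temperature; started with arachidonic acid plus TMPD, absorbance at 610 nm after 1 h; triplicate; IC50 calculated, selectivity index from COX-1 and COX-2 IC50s.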

[19] = test system: Splenocyte; test: Antiinflammatory activity in BALB/c mouse splenocytes assessed as increase of IL-10 level at 11 uM after 24 to 48 hrs by cytometric bead array method; assay type: functional, cell-based
Procedure, shortened: (§2)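 Splenocytes from female BALB/c mice (6–8 weeks) isolated on Ficoll-Paque (1.076 g/mL), viability >98% by trypan blue; cultured with 11 μM compound for 24 and 48 h. Supernatant cytokines measured by cytometric bead array on flow cytometer; two independent experiments in triplicate.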

[20] = test system: Splenocyte; test: Antiinflammatory activity in BALB/c mouse splenocytes assessed as inhibition of IL-2 level at 11 uM after 24 to 48 hrs by cytometric bead array method; assay type: functional, cell-based; procedure, shortened: as §2
[21] = test system: Splenocyte; test: Antiinflammatory activity in BALB/c mouse splenocytes assessed as inhibition of TNFalpha level at 11 uM after 24 to 48 hrs by cytometric bead array method; assay type: functional, cell-based; procedure, shortened: as §2
[22] = test system: Splenocyte; test: Antiinflammatory activity in BALB/c mouse splenocytes assessed as decrease of IL-6 level at 11 uM after 24 hrs by cytometric bead array method; assay type: functional, cell-based; procedure, shortened: as §2
[23] = test system: Splenocyte; test: Antiinflammatory activity in BALB/c mouse splenocytes assessed as increase of IL-4 level at 11 uM after 24 to 48 hrs by cytometric bead array method; assay type: functional, cell-based; procedure, shortened: as §2
[24] = test system: Splenocyte; test: Antiinflammatory activity in BALB/c mouse splenocytes assessed as inhibition of IFNgamma level at 11 uM after 24 to 48 hrs by cytometric bead array method; assay type: functional, cell-based; procedure, shortened: as §2
[25] = test system: Splenocyte; test: Antiinflammatory activity in BALB/c mouse splenocytes assessed as inhibition of IFNgamma-induced nitric oxide production at 11 uM after 24 to 48 hrs by Griess method; assay type: functional, cell-based
[26] = test system: Mus musculus; test: Antiinflammatory activity in carrageenan-induced Swiss mouse assessed as inhibition of paw edema at 15 mg/kg, po pretreated for 1 hr followed by carrageenan challenge measured after 6 hrs by plethysmometric method; assay type: functional
[27] = test system: Mus musculus; test: Antiinflammatory activity in carrageenan-induced Swiss mouse assessed as inhibition of paw edema at 30 mg/kg, po pretreated for 1 hr followed by carrageenan challenge measured after 1 hr by plethysmometric method; assay type: functional
[28] = test system: Mus musculus; test: Antiinflammatory activity in carrageenan-induced Swiss mouse assessed as inhibition of paw edema at 30 mg/kg, po pretreated for 1 hr followed by carrageenan challenge measured after 5 hrs by plethysmometric method; assay type: functional
[29] = test system: Mus musculus; test: Antiinflammatory activity in carrageenan-induced Swiss mouse assessed as inhibition of paw edema at 60 mg/kg, po pretreated for 1 hr followed by carrageenan challenge measured after 1 hr by plethysmometric method; assay type: functional
[30] = test system: Mus musculus; test: Antiinflammatory activity in carrageenan-induced Swiss mouse assessed as inhibition of paw edema at 10 mg/kg, po pretreated for 1 hr followed by carrageenan challenge measured after 2 hrs by plethysmometric method; assay type: functional
[31] = test system: Mus musculus; test: Antiinflammatory activity in carrageenan-induced Swiss mouse assessed as inhibition of paw edema at 10 mg/kg, po pretreated for 1 hr followed by carrageenan challenge measured after 6 hrs by plethysmometric method; assay type: functional

Cc1cccc2c(/C=N/NC(=O)CC#N)c[nH]c12
inhibition at 50 µM [1]: 52.2% | CC50 at 72 h [2]: 146 µM

N#CCC(=O)N/N=C/c1c[nH]c2ccc(Br)cc12
inhibition at 50 µM [1]: 62.7% | CC50 at 72 h [2]: 144 µM | Activity [3]: Non-Toxic | Activity [4]: Non-Toxic | Activity [5]: 8.4 ×10⁶ /mm3 | Activity [6]: 14.1 g/dL | Activity [7]: 57.6% | Activity [8]: 53.6 fL | Activity [9]: 16.8 pg | Activity [10]: 32.9% | Activity [11]: 5.9 ×10³ /mm3 | Activity [12]: Non-Toxic | inhibition in vivo at 30 mg/kg [13]: 61.8% | inhibition in vivo at 60 mg/kg [14]: 66.3% | Activity [15]: 48.33 mL | IC50 [16]: 0.18 µM | IC50 [17]: 0.25 µM | Ratio IC50 [18]: 0.72

N#CCC(=O)N/N=C/c1c[nH]c2ncccc12
inhibition at 50 µM [1]: 52.4% | CC50 at 72 h [2]: 107 µM

N#CCC(=O)N/N=C/c1c[nH]c2ccccc12
Activity [19]: Active | inhibition at 50 µM [1]: 50.7% | CC50 at 72 h [2]: 150 µM | inhibition [20]: Active | inhibition [21]: inactive | Activity [22]: inactive | Activity [23]: Active | inhibition [24]: Active | inhibition [25]: Active | Activity [3]: Non-Toxic | Activity [4]: Non-Toxic | Activity [5]: 8.1 ×10⁶ /mm3 | Activity [6]: 13.6 g/dL | Activity [7]: 42.5% | Activity [8]: 51.5 fL | Activity [9]: 17.05 pg | Activity [10]: 33.8% | Activity [11]: 3.6 ×10³ /mm3 | Activity [12]: Non-Toxic | inhibition in vivo at 60 mg/kg [14]: 92.5% | inhibition in vivo at 15 mg/kg [26]: 67% | inhibition in vivo at 30 mg/kg [27]: 88.9% | inhibition in vivo at 30 mg/kg [28]: 100% | inhibition in vivo at 60 mg/kg [29]: 74.3% | IC50 [16]: 1.54 µM | IC50 [17]: 1.02 µM | Ratio IC50 [18]: 1.51

N#CCC(=O)N/N=C/c1c[nH]c2ccc(C#N)cc12
inhibition at 50 µM [1]: 25.7% | CC50 at 72 h [2]: 69.4 µM

N#CCC(=O)N/N=C/c1c[nH]c2c1ccc1ccccc12
inhibition at 50 µM [1]: 1.2% | CC50 at 72 h [2]: 78.5 µM

COc1ccc2c(c1)c(CC(=O)O)c(C)n2C(=O)c1ccc(Cl)cc1 [INDOMETHACIN]
inhibition in vivo at 10 mg/kg [30]: 72.4% | inhibition in vivo at 10 mg/kg [31]: 84.1%

N#CCC(=O)N/N=C/c1c[nH]c2cccc([N+](=O)[O-])c12
inhibition at 50 µM [1]: 31% | CC50 at 72 h [2]: 66 µM

COc1ccc2[nH]cc(/C=N/NC(=O)CC#N)c2c1
inhibition at 50 µM [1]: 43.7% | CC50 at 72 h [2]: 101 µM

N#CCC(=O)N/N=C/c1c[nH]c2ccc(Cl)cc12
inhibition at 50 µM [1]: 1.8% | CC50 at 72 h [2]: 76.9 µM

C[C@@H]1C[C@H]2[C@@H]3CCC4=CC(=O)C=C[C@]4(C)[C@@]3(F)[C@@H](O)C[C@]2(C)[C@@]1(O)C(=O)CO [DEXAMETHASONE]
inhibition at 50 µM [1]: 74.6%

Cc1ccc2[nH]cc(/C=N/NC(=O)CC#N)c2c1
inhibition at 50 µM [1]: 15.4% | CC50 at 72 h [2]: 200 µM
